# Measurements pooled from the literature.
# Each line is one published result; the experiments were not run side by side.
# Effect on: cell growth or viability
Compound,cell line,assay,setting,IC50 [µM]
CC(=NN=c1[nH]c(C)c(N=Nc2ccc(C)cc2)s1)c1c(O)c2ccccc2oc1=O,human Skin fibroblast,MTT,48 h,> 100
CCn1c(-c2nnc(NC(=O)c3cc4c([nH]c5ccccc54)c(-c4cc(OC)c(OC)c(OC)c4)n3)s2)cc2ccccc21,BT-474,MTT,72 h,19.5
CC1(C)CC[C@]2(C(=O)O)CC[C@]3(C)C(=CC[C@@H]4[C@@]5(C)CC[C@H](O)C(C)(C)[C@@H]5CC[C@]43C)[C@@H]2C1,human Skin fibroblast,MTT,48 h,63.6
CC(=O)O[C@H]1C(=O)[C@@]2(C)[C@H]([C@H](OC(=O)c3ccccc3)[C@]3(O)C[C@H](OC(=O)[C@H](O)[C@@H](NC(=O)c4ccccc4)c4ccccc4)C(C)=C1C3(C)C)[C@]1(OC(C)=O)CO[C@@H]1C[C@@H]2O,KB 3-1,MTT,,0.00772
COc1cccc2c1C(=O)c1c(O)c3c(c(O)c1C2=O)C[C@@](O)(C(=O)CO)C[C@@H]3O[C@H]1C[C@H](N)[C@H](O)[C@H](C)O1,MB002,,7 days,0.0645
CCn1c(=O)c(-c2ccc(-c3cncs3)cc2Cl)cc2cnc(Nc3ccc(N4CCN(C)CC4)cc3)nc21,CFPAC-1,MTT,24 h,6.92
CC1(C)[C@@H](O)CC[C@]2(C)[C@H]3C(=O)C=C4[C@@H]5C[C@@](C)(C(=O)O)CC[C@]5(C)CC[C@@]4(C)[C@]3(C)CC[C@@H]12,human Skin fibroblast,MTT,48 h,48.2
O=C(O)c1ccc2c(c1)nc(Nc1cccc(Cl)c1)c1ccncc12,HD-MB03,,,0.501
CCn1c(-c2nnc(NC(=O)c3cc4c([nH]c5ccccc54)c(-c4ccc(C)cc4)n3)s2)cc2ccccc21,BT-474,MTT,72 h,19.5
CC(C)C[C@H](NC(=O)[C@H](Cc1ccccc1)NC(=O)c1cnccn1)B(O)O,SK-ES1,ATP luminescence,,0.0087
CC(=NN=C1NC(=O)C(C)S1)c1c(O)c2ccccc2oc1=O (centres unmarked),human Skin fibroblast,MTT,48 h,> 100
COc1cccc2c1C(=O)c1c(O)c3c(c(O)c1C2=O)C[C@@](O)(C(=O)CO)C[C@@H]3O[C@H]1C[C@H](N)[C@H](O)[C@H](C)O1,U373 MG,SRB,,0.88
Cn1c(=O)n(-c2ccc(C(C)(C)C#N)cc2)c2c3cc(-c4cnc5ccccc5c4)ccc3ncc21,MB002,,7 days,0.031
COc1cc(Nc2nccc(-c3cnn4nc(OC)ccc34)n2)cc(C(F)(F)F)c1,NCI-H1563,ATP luminescence,,> 3
CC(=NN=c1sc(N=Nc2ccc(C)cc2)c(C)n1C)c1c(O)c2ccccc2oc1=O,human Skin fibroblast,MTT,48 h,> 100
CC[C@]1(O)C[C@H]2CN(CCc3c([nH]c4ccccc34)[C@@](C(=O)OC)(c3cc4c(cc3OC)N(C=O)[C@H]3[C@@](O)(C(=O)OC)[C@H](OC(C)=O)[C@]5(CC)C=CCN6CC[C@]43[C@@H]65)C2)C1,KB 3-1,MTT,,0.00744
Cn1cnc2c(F)c(Nc3ccc(Br)cc3Cl)c(C(=O)NOCCO)cc21,MB002,,7 days,> 10
CCn1c(-c2nnc(NC(=O)c3cc4c([nH]c5ccccc54)c(-c4ccc(OC)cc4)n3)s2)cc2ccccc21,BT-474,MTT,72 h,20.1
CC(C)c1cc(-c2n[nH]c(=O)n2-c2ccc3c(ccn3C)c2)c(O)cc1O,B16-F10,imaging,24 h,0.321
CC(=NN=C1SCC(=O)N1C)c1c(O)c2ccccc2oc1=O,human Skin fibroblast,MTT,48 h,> 100
Cn1c(-c2nnc(NC(=O)c3cc4c([nH]c5ccccc54)c(-c4ccc(F)cc4)n3)s2)cc2ccccc21,BT-474,MTT,72 h,18.4
Cc1cc(-c2nc(C(=O)Nc3cc4oc(N5CCOCC5)nc4nc3N3CC[C@@H](O)C3)co2)ccn1,B16-F10,,5 days,0.55
Cc1nc(Nc2ncc(C(=O)Nc3c(C)cccc3Cl)s2)cc(N2CCN(CCO)CC2)n1,MB002,,7 days,2.65
CNc1ncc2cc(-c3ccc(-c4cccc(C)n4)cc3Cl)c(=O)n(C[C@H]3OC[C@H](N)CO3)c2n1,CFPAC-1,MTT,24 h,23.9
CCn1c(C)csc1=NN=C(C)c1c(O)c2ccccc2oc1=O,human Skin fibroblast,MTT,48 h,> 100
CN(C)c1ccc2cc(C(=O)N[C@@H](CCCNC(=N)CCl)C(=O)NCc3ccccc3)ccc2c1,S-180,,48 h,8.4
CCOC(=O)c1sc(=NN=C(C)c2c(O)c3ccccc3oc2=O)[nH]c1C,human Skin fibroblast,MTT,48 h,> 100
Oc1ccc(Nc2nc(-c3ccc(Cl)cc3)cs2)cc1,WM278,MTS,48 h,21.4
Cc1c(C(=O)Nc2ccc(N3C[C@@H](C)O[C@@H](C)C3)nc2)cccc1-c1ccc(OC(F)(F)F)cc1,MB002,,7 days,> 10
CC(=NN=c1scc(C)n1C)c1c(O)c2ccccc2oc1=O,human Skin fibroblast,MTT,48 h,> 100
O=C(N/N=C/c1c(O)ccc2ccccc12)c1cc(-c2ccc3ccccc3c2)n[nH]1,WM278,MTS,72 h,6.1
Cn1c(-c2nnc(NC(=O)c3cc4c([nH]c5ccccc54)c(-c4ccccc4)n3)s2)cc2ccccc21,BT-474,MTT,72 h,17.6
COc1cc(OC)c(/C=C/S(=O)(=O)Nc2ccc(OC)c(N)c2)c(OC)c1,MES-SA,trypan blue,96 h,0.004
COc1ccc(-c2nc(C(=O)Nc3nnc(-c4cc5ccccc5[nH]4)s3)cc3c2[nH]c2ccccc23)cc1,BT-474,MTT,72 h,4.09
CON(C)C(=O)N1N=C(c2cc(F)ccc2F)S[C@@]1(CCCN)c1ccccc1,MB002,,7 days,0.000967
O=C(Nc1ccccc1CO)c1c[nH]c2ccc(Cl)cc12,SK-N-BE,MTT,,17
Cc1cc2c(F)c(Oc3ncnn4cc(OC[C@@H](C)O)c(C)c34)ccc2[nH]1,HD-MB03,,7 days,> 10
CNC(=S)NN=C(C)c1c(O)c2ccccc2oc1=O,human Skin fibroblast,MTT,48 h,> 100
